Results taken from ChEMBL document CHEMBL4834402, “Discovery of TAK-981, a First-in-Class Inhibitor of SUMO-Activating Enzyme for the Treatment of Cancer” (J Med Chem, 2021).
In brackets after ≈: the same amount, converted by molar mass. Activity calls are given as the source filed them. The calls are words filed in the database; no cut-off is given here.

Key:
HCT-116 [1] = test: Cytotoxicity against human HCT116 cells assessed as reduction in cell viability after 72 hrs by CellTiter-Glo luminescent assay; assay type: functional, cell-based; settings: HCT-116, 72 h
[2] = AUC in rat blood at 10 mg/kg, po; assay type: ADME, organism-based; design: dose 10 mg/kg
[3] = Clearance in rat blood at 1 mg/kg, iv; assay type: ADME, organism-based; settings: in vivo
OCI-Ly10 [4] = test: Cytotoxicity against human OCI-LY10 cells assessed as reduction in cell viability after 72 hrs by CellTiter-Glo luminescent assay; assay type: functional, cell-based; settings: OCI-Ly10, 72 h
[5] = Volume of distribution at steady state in rat plasma at 1 mg/kg, iv; assay type: ADME, organism-based; settings: read-out: Vdss
SUMO-activating enzyme [6] = target: T1, SUMO-activating enzyme (Homo sapiens, UniProt Q9UBT2); test: Inhibition of SAE in human HCT116 cells assessed as reduction in redistribution of SUMO2/3 proteins from nucleus to cytosol incubated for 4 hrs by immunofluorescence assay; assay type: cell-based, HCT-116
Procedure, shortened: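 HCT-116 cells exposed to compound across a concentration range for 4 h, then stained with anti-SUMO2/3 monoclonal antibody. Automated imaging scored the nuclear (inner) to cytoplasmic (outer) SUMO2/3 ratio. IC50 taken from the dose response.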

[7] = Oral bioavailability in rat plasma at 10 mg/kg; assay type: ADME, organism-based
SUMO-activating enzyme [8] = target: T1, SUMO-activating enzyme; test: Inhibition of SAE in human HCT116 cells assessed as redistribution of SUMO2/3 proteins from nucleus to cytosol preincubated for 2 hrs followed by compound washout and measured immediately by immunofluorescence assay; assay type: cell-based, HCT-116
Procedure, shortened: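 Washout format of the SUMO2/3 immunofluorescence assay in HCT116 cells. Cells were exposed to a range of concentrations for 2 h, then washed free of compound.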

[9] = Apparent permeability across apical to basolateral side in human Caco2 cells; assay type: ADME, cell-based; settings: Caco-2
[10] = Half life in rat blood at 1 mg/kg, iv; assay type: ADME, organism-based
[11] = Volume of distribution at steady state in rat blood at 1 mg/kg, iv; assay type: ADME, organism-based; settings: read-out: Vdss
[12] = Inhibition of recombinant UAE (unknown origin) in presence of ATP at Km concentration by HTRF assay; design: species or system Homo sapiens
[13] = Efflux ratio of apparent permeability across basolateral to apical side over apical to basolateral side in human Caco-2 cells; assay type: ADME, cell-based
[14] = AUC in rat plasma at 10 mg/kg, po; assay type: ADME, organism-based; design: dose 10 mg/kg
[15] = Oral bioavailability in rat blood at 10 mg/kg; assay type: ADME, organism-based
[16] = target: T2, SUMO-activating enzyme (Homo sapiens) (UniProt Q9UBE0+Q9UBT2); test: Inhibition of SAE in human HCT116 cells xenografted in NCr nude mouse assessed as reduction in SUMO2/3 protein conjugates at 50 mg/kg, iv and measured up to 16 hrs by immunohistochemistry analysis; assay type: organism-based; settings: HCT-116
Procedure, shortened: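 HCT-116 tumors in female Ncr nude mice, n = 3 per time point, after a single IV dose at t = 0. SUMO2/3 conjugation in tumors measured by IHC at 2, 4, 8 and 16 h. Read-out is nuclei staining positive for SUMO2/3 conjugates over total nuclei, normalized to vehicle-treated animals (time = 0 h), expressed as percent inhibition.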

[17] = AUC in rat blood at 1 mg/kg, iv; assay type: ADME, organism-based; design: dose 1 mg/kg
OCI-Ly10 [18] = test: Antitumor activity against human OCI-Ly10 cells xenografted in CB17 SCID mouse assessed as tumor growth inhibition at 50 mg/kg, iv administered thrice per week for 21 days and measured twice weekly; assay type: functional, organism-based; settings: time 21.0 day
Procedure, shortened: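 Female CB17 SCID mice carrying OCI-Ly10 tumors (~200 mm3) were randomized, n = 8/group, with treatment from Day 1. Schedules were QD x21 (Days 1–21) or QD x3/week (three consecutive dosing days, four off). Tumor volume was measured twice weekly.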

[19] = target: T2, SUMO-activating enzyme (Homo sapiens); test: Inhibition of SAE in human OCI-Ly10 cells xenografted in NCr nude mouse assessed as reduction in SUMO2/3 protein conjugates at 25 mg/kg, iv and measured up to 24 hrs by immunohistochemistry analysis; assay type: organism-based; settings: HCT-116, time hrs <=24
[20] = Lipophilicity, logD of compound at pH 7.4; assay type: physicochemical; settings: buffer
[21] = target: T2, SUMO-activating enzyme (Homo sapiens); test: Inhibition of SAE in human OCI-Ly10 cells xenografted in CB17 SCID mouse assessed as improvement in SUMO-inhibitor adduct durability at 25 mg/kg, iv and measured up to 48 hrs by mass spectrometry; assay type: organism-based; settings: time hrs <=48
[22] = Dissociation constant , pKa of the compound; assay type: physicochemical
HCT-116 [23] = test: Antitumor activity against human HCT-116 cells xenografted in Ncr/nude mouse assessed as tumor growth inhibition at 50 mg/kg, iv administered thrice per week for 21 days and measured twice weekly; assay type: functional, organism-based; settings: time 21.0 day
Procedure, shortened: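 Female Ncr/nude mice carrying HCT-116 tumors (~200 mm3) were randomized, n = 8/group, with treatment from Day 1. Schedules were QD x21 (Days 1–21) or QD x3/week (three consecutive dosing days, four off). Tumor volume was measured twice weekly.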

[24] = Clearance in rat plasma at 1 mg/kg, iv; assay type: ADME, organism-based; settings: in vivo
[25] = Apparent permeability across basolateral to apical side in human Caco2 cells; assay type: ADME, cell-based; settings: Caco-2
[26] = Half life in rat plasma at 1 mg/kg, iv; assay type: ADME, organism-based
[27] = Solubility of compound in 10% hydroxypropyl-beta-cyclodextrin after 24 hrs; assay type: physicochemical
[28] = target: T2, SUMO-activating enzyme (Homo sapiens); test: Inhibition of SAE in human HCT116 cells xenografted in NCr nude mouse assessed as improvement in SUMO-inhibitor adduct durability at 50 mg/kg, iv and measured up to 16 hrs by mass spectrometry; assay type: organism-based; settings: HCT-116
Procedure, shortened: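 Single IV dose at t = 0 to female Ncr nude mice bearing HCT-116 tumors, n = 3 per time point. Tumors harvested 2, 4, 8 and 16 h post-injection. Read-out is the adduct/SAE ratio: quantity of SUMO-compound adduct over quantity of total SAE enzyme, both measured by mass spectrometry. Values are averaged per time point.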

Carbonic anhydrase 1 = Carbonic anhydrase 1 (Homo sapiens, UniProt P00915); test: Inhibition of human erythrocyte CA1 using fluorescein diacetate as substrate at […] by fluorometric esterase assay
Sequence of Carbonic anhydrase 1 (P00915 whole entry): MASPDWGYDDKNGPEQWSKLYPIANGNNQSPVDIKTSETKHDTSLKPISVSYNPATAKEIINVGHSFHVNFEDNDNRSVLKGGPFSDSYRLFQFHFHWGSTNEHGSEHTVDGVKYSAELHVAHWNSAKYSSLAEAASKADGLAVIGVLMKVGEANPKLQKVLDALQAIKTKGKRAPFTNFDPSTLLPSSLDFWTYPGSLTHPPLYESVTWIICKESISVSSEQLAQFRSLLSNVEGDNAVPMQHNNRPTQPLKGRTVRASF

T1 sequence (Q9UBE0 whole entry): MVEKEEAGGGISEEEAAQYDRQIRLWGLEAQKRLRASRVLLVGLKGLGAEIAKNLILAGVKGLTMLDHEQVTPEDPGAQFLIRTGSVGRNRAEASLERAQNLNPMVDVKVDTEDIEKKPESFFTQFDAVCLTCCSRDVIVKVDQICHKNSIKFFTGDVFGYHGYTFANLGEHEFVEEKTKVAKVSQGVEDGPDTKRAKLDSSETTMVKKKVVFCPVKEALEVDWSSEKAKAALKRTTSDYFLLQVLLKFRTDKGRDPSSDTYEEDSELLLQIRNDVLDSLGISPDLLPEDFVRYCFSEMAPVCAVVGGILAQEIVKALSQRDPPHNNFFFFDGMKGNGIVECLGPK
T1 sequence (Q9UBT2 whole entry): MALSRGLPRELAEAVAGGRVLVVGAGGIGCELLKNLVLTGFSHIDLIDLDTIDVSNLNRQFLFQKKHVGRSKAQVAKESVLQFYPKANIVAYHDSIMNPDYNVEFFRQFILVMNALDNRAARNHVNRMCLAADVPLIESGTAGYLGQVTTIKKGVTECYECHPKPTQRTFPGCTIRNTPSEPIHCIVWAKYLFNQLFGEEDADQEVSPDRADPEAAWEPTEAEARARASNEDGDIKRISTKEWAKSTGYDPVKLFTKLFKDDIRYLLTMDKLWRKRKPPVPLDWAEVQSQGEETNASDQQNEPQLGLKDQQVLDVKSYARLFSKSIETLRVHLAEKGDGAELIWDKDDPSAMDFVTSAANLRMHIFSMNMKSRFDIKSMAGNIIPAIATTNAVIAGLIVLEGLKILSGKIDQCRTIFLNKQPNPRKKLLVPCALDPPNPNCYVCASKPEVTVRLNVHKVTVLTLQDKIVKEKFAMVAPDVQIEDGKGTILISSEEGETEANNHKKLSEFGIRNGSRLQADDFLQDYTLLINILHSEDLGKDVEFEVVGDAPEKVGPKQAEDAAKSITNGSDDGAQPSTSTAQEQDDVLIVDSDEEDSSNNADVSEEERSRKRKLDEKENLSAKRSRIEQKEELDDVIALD

AUC [2]: 32 µM·h | clearance [3]: 0.1 L/h/kg | Vd [5]: 8.5 L/kg | bioavailability [7]: 7.3% | Papp A→B [9]: 3 nm/s | half-life [10]: 2.6 h | Vd [11]: 0.2 L/kg | IC50 [12]: > 1 µM | efflux ratio [13]: > 16 | AUC [14]: 0.3 µM·h | bioavailability [15]: 10% | AUC [17]: 31.2 µM·h | logD [20]: 2.1 | pKa [22]: 3.6 | clearance [24]: 3.7 L/h/kg | Papp B→A [25]: 460 nm/s | half-life [26]: 2.1 h | solubility at 24 h [27]: 20 mg/mL (≈ 34.6 mM) | IC50 (Carbonic anhydrase 1): 0.09 µM
SMILES: Cc1sc(C(=O)c2cncnc2N[C@@H]2C[C@H](COS(N)(=O)=O)[C@@H](O)C2)cc1[C@@H]1NCCc2ccc(Cl)cc21
EC50 (HCT-116 [1]): 0.063 µM | EC50 (OCI-Ly10 [4]): 0.004 µM | IC50 (SUMO-activating enzyme [6]): 0.015 µM | IC50 (SUMO-activating enzyme [8]): 0.032 µM | inhibition [16]: Active | Activity (OCI-Ly10 [18]): Active | inhibition [19]: Active | inhibition [21]: Active | Activity (HCT-116 [23]): Active | inhibition [28]: Active
